M5 ag: human M5 muscarinic receptor agonists, primary screen, CHO-K1 cells, Fluo-8 calcium fluorescence; Muscarinic acetylcholine receptor M5 (Homo sapiens), P08912; activation, % at 3 µM; actives 0.19% (n = 360,000); CHO-K1 hM5 cells; 0% DMSO wells, 100% maximal acetylcholine response; AID 624037, 2012;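 active means activation above the run's mean over test compounds plus 3 SD, cut at about 23% in these data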;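 further: signal is peak over basal fluorescence ratio across the kinetic read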
M4 PAM: human M4 muscarinic receptor positive allosteric modulators, primary screen, CHO-K1 cells, Fluo-8 calcium fluorescence; Muscarinic acetylcholine receptor M4 (Homo sapiens), P08173; CHO-K1 hM4/Gqi5, ACh EC20; 0% = ACh EC20, 100% = maximal ACh; activation, % at 3 µM; actives 0.4% (n = 360,000);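 active means activation above its plate's cutoff, the mean activation of sample wells plus 3 SD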
Target sequence (P08173 whole entry, looked up): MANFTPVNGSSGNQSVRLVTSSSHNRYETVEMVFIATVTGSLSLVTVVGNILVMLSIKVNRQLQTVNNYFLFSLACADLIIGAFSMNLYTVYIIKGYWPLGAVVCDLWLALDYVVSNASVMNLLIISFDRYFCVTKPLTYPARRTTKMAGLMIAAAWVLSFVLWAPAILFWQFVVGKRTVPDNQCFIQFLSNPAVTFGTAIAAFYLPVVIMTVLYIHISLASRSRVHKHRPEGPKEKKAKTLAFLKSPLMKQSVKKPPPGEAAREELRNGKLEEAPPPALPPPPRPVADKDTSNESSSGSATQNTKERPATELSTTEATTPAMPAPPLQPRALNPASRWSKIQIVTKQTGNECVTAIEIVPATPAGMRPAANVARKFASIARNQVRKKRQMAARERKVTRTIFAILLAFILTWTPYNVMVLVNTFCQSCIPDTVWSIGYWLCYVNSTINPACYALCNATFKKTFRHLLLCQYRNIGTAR
M5 PAM: human M5 muscarinic receptor positive allosteric modulators, primary screen, CHO-K1 cells, Fluo-8 calcium fluorescence; Muscarinic acetylcholine receptor M5 (Homo sapiens), P08912; CHO-K1 hM5, ACh EC20 PAM; 0% = ACh EC20, 100% = ACh EC100; activation, % at 3 µM; actives 0.3% (n = 360,000);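 active means activation above the run cutoff, the mean activation of all test compounds plus 3 SD, cut at about 18% in these data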
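Measured by: Fluo-8 calcium fluorescence; material: human M5 receptor in CHO-K1 cells; schedule: Post-acetylcholine fluorescence recording 140 s; benchmarks: low control EC20 acetylcholine (0%), high control EC100 acetylcholine (100%); read-out: Max/basal fluorescence ratio as % of EC20–EC100 ACh window; compound: single dose, 3 µM nominal final test concentration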
M4 ag: human M4 muscarinic receptor agonists, primary screen, CHO-K1 cells, Fluo-8 calcium fluorescence. CHO-K1 hM4/Gqi5; vehicle 0%, full acetylcholine response 100%. activation, % at 3 µM. actives 0.14% (n = 360,000). AID 624127, 2012;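 active means activation above the run mean over all test wells plus 3 SD, cut at about 32% in these data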;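 further: peak over basal fluorescence ratio per well then scaled between controls; 0% = DMSO wells and 100% = acetylcholine at EC100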
CHRM5 antagonist: human M5 muscarinic receptor antagonists, primary screen, CHO cells, Fluo-8 calcium fluorescence; CHO-hM5 cells, ACh EC80; inhibition, % at 3 µM; actives 0.59% (n = 360,000);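 active means inhibition above a per-plate cutoff, the mean of that plate's test compounds plus 3 SD, cut at about 27% in these data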;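 further: 0% = acetylcholine EC80 with DMSO and 100% = DMSO without agonist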
M4 antag: human M4 muscarinic receptor antagonists, primary screen, CHO cells, Fluo-8 calcium fluorescence; CHO-hM4 cells, ACh EC80; inhibition, % at 3 µM; actives 0.73% (n = 360,000); AID 624125, 2012;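 active means inhibition above its plate's cutoff, the mean inhibition of sample wells plus 3 SD, cut at about 27% in these data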;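 further: 0% = acetylcholine EC80 with DMSO and 100% = DMSO without agonist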
* = called active by the depositor. In the library only some 1.9% were active in any assay of this set; here they are far more common.

SMILES	M5 ag	M4 PAM	M5 PAM	M4 ag	CHRM5 antagonist	M4 antag
COC(=O)c1c(N)n(CCCN2CCOCC2)c2nc3ccccc3nc12	0	-2	-12	1	10	4
C=CCN(c1ccccc1)S(=O)(=O)c1ccc(Cl)c(C(=O)OCC(=O)c2[nH]c(C)c(C(C)=O)c2C)c1	-3	-30	-19	6	17	27*
CCn1c(SCC(=O)N(Cc2ccccc2)C2CCS(=O)(=O)C2)nc2ccccc2c1=O (stereo unspecified)	0	31*	1	-1	-2	-6
COc1ccc(N(C(=O)c2snc(C(N)=O)c2N)C(C(=O)NCC2CCCO2)c2ccc3ncccc3c2)cc1OC (stereo unspecified)	-1	10	2	1	8	-4
Cc1ccc(S(=O)(=O)N(C)c2ccc(OCC(=O)Nc3nc4ccccc4s3)cc2)cc1	0	-13	-16	10	31*	21
Cc1cccc(CN(C)C[C@@H]2OCc3cnnn3CCCC(=O)N([C@H](C)CO)C[C@H]2C)c1	-1	7	4	1	-4	-16
CCNC(=O)C1CCCN(C(=O)c2ccc(-c3ccccc3)cc2)CC1 (stereo unspecified)	0	5	-4	2	-4	-17
CCOC(=O)C1=CC[C@@H](c2ccccc2)N(S(=O)(=O)c2ccc(C)cc2)[C@H]1C#N	2	-6	4	7	3	32*
O=C(Nc1cccnc1)Nc1ccccc1Cl	1	9	-3	0	0	-5
Cc1ccc(-c2c(C(=O)N/N=C/c3cccs3)nnn2-c2nonc2N)cc1	17	4	5	5	-4	-3
Cn1c(=O)c2c(nc(Oc3ccc4c(c3)OCO4)n2Cc2ccc(Cl)cc2)n(C)c1=O	1	1	33*	1	0	7
COCCNc1nc(NCc2cccc(OC)c2)c2sc(-c3ccccc3)cc2n1	-3	-4	-5	2	3	0
COc1ccc(C(CCNCc2ccc(N(C)C)cc2)C(C)C)cc1 (stereo unspecified)	3	-52	-29	27	19	42*
FC(F)C(F)(F)Oc1cccc(Nc2nccn3c(-c4cccc5ccccc45)cnc23)c1	-1	-6	-5	1	6	2
CCCCCCCCCCOC(=O)Cn1c(COc2ccc(Cl)cc2)[n+](C)c2ccccc21	-8	-13	-15	6	21	18
CCOC(=O)c1c(C)[nH]c(C)c1C(=O)COC(=O)c1cccs1	4	4	3	5	1	-14
Cn1c(N)c(C(=O)/C=C/c2ccccc2)c(=O)[nH]c1=O	-8	0	-19	0	47*	-4
CSc1ccc(CN2CCC2(C)C(=O)NC2CCN(Cc3ccccc3)CC2)cc1 (stereo unspecified)	-1	-5	1	6	-4	-5
CCn1c(-c2cc(-c3ccc(C)cc3)nc3ccccc23)n[nH]c1=S	-12	4	-32	0	98*	-1
COc1cc(Cl)cc2c1Sc1ccccc1/C2=C/CCN(C)C	-12	-14	-29	2	36*	19
O=C(NNC(=O)c1ccccc1O)c1cc2ccccc2o1	3	2	3	1	2	-2
NCC1OC(n2cnc3c(N)ncnc32)CC1O (stereo unspecified)	2	3	9	0	3	-1
CC(OC(=O)CCN=C1NS(=O)(=O)c2ccccc21)C(=O)Nc1ccc(N(C)C)cc1 (stereo unspecified)	2	6	2	0	4	-4
COc1ccccc1N1CCN(Cc2cn[nH]c2-c2ccc(F)cc2)CC1	40*	17	-8	24	7	9
CC(C)OCCCN(C)C1CCN(S(=O)(=O)c2ccc(-c3cc(C(F)(F)F)no3)s2)CC1	-7	-21	-9	7	9	53*
SMILES	M5 ag	M4 PAM	M5 PAM	M4 ag	CHRM5 antagonist	M4 antag
CCC(C)[C@H](NC(=O)N1CC(=O)Nc2ccccc21)C(=O)N1CCC[C@H]1C(=O)O (stereo partly specified)	2	-18	-2	-2	7	101*
Cn1nc(C(C)(C)C)cc1C(=O)NCc1ccc2c(c1)OCO2	5	-9	-11	13	29*	10
NCC/C=C1/c2ccccc2CSc2ccccc21	-13	-14	-43	7	34*	23
COc1cc2cc(C(c3nnnn3C3CCCCC3)N(C)C3CCCCC3)c(=O)[nH]c2cc1OC (stereo unspecified)	0	-12	-6	-2	-2	30*
CCCCc1ccc(/C=C2/C(=O)ON=C2c2ccccc2)s1	0	27*	11	2	-10	-8
CCCOc1ccc2c(c1)C(=NN=C(N)N)c1cc(OCCC)ccc1-2	2	28*	2	4	11	-7
COc1ccc(OCc2nn3c(-c4cccc(OC)c4)nnc3s2)cc1	-2	21*	4	2	-5	-13
COc1ccc(/C=C/C(=O)NCC(=O)N/N=C(/CCC(=O)O)c2ccccc2)cc1	3	-3	-1	4	5	30*
Cc1cc(C)c(NC(=O)CN(C)C(=O)C2CC(=O)N(c3cccc4ccccc34)C2)c(C)c1 (stereo unspecified)	0	9	3	2	11	7
O=C(CN1C(=O)NC2(CCCC2)C1=O)Nc1ccc(F)cc1	0	38*	-4	1	3	42*
COc1ccc(NC(=O)COC(=O)c2ccc(OCc3c(C)noc3C)cc2)cc1OC	3	-18	-17	7	26	5
C/C(=N\Nc1nnc(-c2ccccc2)c(-c2ccccc2)n1)c1cccc([N+](=O)[O-])c1	3	-3	2	0	0	-7
Cc1ccc(-c2nc(C=Nc3cccc(C)c3)c(O)o2)cc1	1	5	18*	1	-1	-9
CN(C)CCCNC(=S)NCC(c1ccc(Cl)cc1Cl)c1c[nH]c2ccccc12 (stereo unspecified)	-5	-11	3	16	7	29*
COc1ccc(S(=O)(=O)N2CCC(C(=O)N3CCc4ccccc4C3)CC2)cc1	1	18	-2	4	-8	-2
NC1=NC(=O)CC(C(=O)NCc2ccccc2)S1 (stereo unspecified)	-5	16*	-2	2	-4	-16
CC(C)=CCC[C@H](C)C[C@@H]1Cc2[nH][nH]c(=O)c2[C@H](c2ccc(Cl)cc2)O1	4	8	-6	-1	-20	-13

Screens: PubChem BioAssay, The Scripps Research Institute Molecular Screening Center
